Assay results taken from ChEMBL document CHEMBL1132336, “Synthesis, evaluation, and comparative molecular field analysis of 1-phenyl-3-amino-1,2,3,4-tetrahydronaphthalenes as ligands for histamine H(1) receptors” (J Med Chem, 1999).

Biological target: Histamine H1 receptor (Cavia porcellus) (UniProt P31389)
Assay: Compound was tested for the displacement of [3H]mepyramine from Histamine H1 receptor by competition binding assay
In short: (§1)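 Membranes from guinea pig brain minus cerebellum (P2 fraction, pre-incubated 15 min at 25 °C, stored at –80 °C). Competition with 2 nM [3H]mepyramine in 50 mM Na+K+-phosphate pH 7.4, 1 h at 30 °C, triplicate tubes. Nonspecific binding defined with 20.0 μM triprolidine. Bound ligand collected on GF/B glass fibre filters, rinsed three times with cold buffer and counted by liquid scintillation.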

Histamine H1 receptor (Cavia porcellus), sequence (P31389 whole entry): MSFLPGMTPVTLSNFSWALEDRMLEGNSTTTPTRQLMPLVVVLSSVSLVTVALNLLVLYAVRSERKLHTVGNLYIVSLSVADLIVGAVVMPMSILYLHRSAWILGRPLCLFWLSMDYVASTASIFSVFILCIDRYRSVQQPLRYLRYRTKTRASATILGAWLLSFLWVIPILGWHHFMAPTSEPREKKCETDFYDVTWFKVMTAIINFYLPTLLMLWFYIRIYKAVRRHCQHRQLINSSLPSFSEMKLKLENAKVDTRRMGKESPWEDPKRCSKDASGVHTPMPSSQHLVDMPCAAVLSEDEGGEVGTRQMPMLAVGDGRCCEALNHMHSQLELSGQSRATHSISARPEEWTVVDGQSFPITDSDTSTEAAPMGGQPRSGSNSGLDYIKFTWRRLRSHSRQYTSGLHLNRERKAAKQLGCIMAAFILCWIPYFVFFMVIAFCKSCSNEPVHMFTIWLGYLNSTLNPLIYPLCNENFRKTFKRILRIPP

SMILES | K0.5
CN(C)CC[C@H](c1ccc(Cl)cc1)c1ccccn1 | 61.6 nM
CN(C)C1Cc2cc(Cl)c(O)cc2C(c2ccccc2)C1 (stereo in doubt; 2) | 1.47 nM
OC(CCCN1CCN(c2ncc(F)cn2)CC1)c1ccc(F)cc1 (configuration not stated) | 548 nM
CN(C)CC[C@@H](c1ccc(Cl)cc1)c1ccccn1 | 1.16 nM
CN(C)CCOC(c1ccccc1)c1ccccc1 | 6.1 nM
CN(C)CC/C=C1/c2ccccc2COc2ccccc21 | 0.16 nM
Cc1ccc(/C(=C\CN2CCCC2)c2ccccn2)cc1 | 0.46 nM

Organism: Cavia porcellus
Assay: Compound was tested for the displacement of [3H]mepyramine from Histamine H1 receptor by competition binding assay.
In short: as §1

SMILES | K0.5
CC(C)(C)[C@]1(O)CCN2C[C@H]3c4ccccc4CCc4cccc(c43)[C@@H]2C1 | 405 nM
CN(C)C1CCc2ccccc2C1 (configuration not stated) | 75 nM
CN(C)C1Cc2ccccc2C(c2ccc(Cl)cc2)C1 (configuration not stated) | 4.4 nM
C[N+](C)(C)C1Cc2ccccc2C(c2ccccc2)C1 (stereo in doubt; 3) | 120 nM
CCN(CC)C1Cc2ccccc2C(c2ccccc2)C1 (configuration not stated) | 13.3 nM
CN(C)C1Cc2ccccc2C(C)(c2ccccc2)C1 (stereo in doubt; 14) | 40 nM
CN(C)c1ccc2c3c(cccc13)-c1ccccc1-2 | 4000 nM
CN(C)C1Cc2ccccc2C(c2ccccc2)C1 (stereo in doubt; 1b) | 19.1 nM
CN(C)C1Cc2ccccc2C(c2ccc(F)cc2)C1 (configuration not stated) | 2.3 nM
CN(C)C1Cc2ccccc2C(c2ccccc2)C1 (stereo in doubt; 1a) | 1.07 nM
Cc1ccc(C2CC(N(C)C)Cc3ccccc32)cc1 (configuration not stated) | 5 nM
CN(C)C1Cc2ccccc2C(c2ccccc2)C1 (stereo in doubt; 1c) | 2.45 nM
CN(C)C1CCc2ccccc2C(c2ccccc2)C1 (stereo in doubt; 10) | 217 nM
CN(C)C1Cc2cc(O)c(O)cc2C(c2ccccc2)C1 (stereo in doubt; 13) | 11.8 nM
CN(C)C1Cc2ccccc2C(c2ccccc2Cl)C1 (configuration not stated) | 42.7 nM
CN(C)C1Cc2ccccc2C(C)(c2ccccc2)C1 (stereo in doubt; 15) | 4.4 nM
C=CCN1CC[C@@]2(C)c3cc(O)ccc3C[C@H]1[C@H]2C | 2000 nM
CN(C)C1Cc2cc(O)c(O)cc2C(c2ccccc2)C1 (stereo in doubt; 12) | 69 nM
C[N+](C)(C)C1Cc2ccccc2C(c2ccccc2)C1 (stereo in doubt; 25) | 107 nM
CNC1Cc2ccccc2C(c2ccccc2)C1 (configuration not stated) | 64 nM
CN(C)C1CCc2ccccc2C1c1ccccc1 (stereo in doubt; 8) | > 2000 nM
CN1[C@@H]2CC[C@H]1C[C@@H](OC(=O)C(CO)c1ccccc1)C2 (some centres not stated) | 580 nM
Nc1ccc2c3c(cccc13)-c1ccccc1-2 | 4000 nM
CN(C)C1Cc2ccccc2C(c2ccccc2)C1 (stereo in doubt; 1d) | 111 nM
Cc1ccccc1C1CC(N(C)C)Cc2ccccc21 (configuration not stated) | 12.7 nM
